From publication PMC4764508 (Journal of the American Chemical Society, 2015)
Like-named read-outs stand apart in the source and are kept apart here.

How the values were obtained:
[1] = cited from earlier work
[2] = Variable temperature 17O NMR: hydration state and water exchange; type: physicochemical; conditions: for ΔH^≠: water exchange; for kex^310: water exchange rate at 310 K
Method in brief: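 Transverse relaxivity of H217O was measured with the Mn complex present across a range of temperatures. The data were fitted to derive water exchange parameters, including kex at 310 K and ΔH, and the Mn-17O hyperfine coupling constant.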

T1 relaxivity = type: physicochemical; conditions: for Relaxivity r1 in pH 7.4 buffer: pH 7.4 Tris buffer
[3] = system: carotid artery thrombus (fibrin); assay: MR imaging of carotid artery thrombosis in a rat model, 1.5T; type: in vivo
Method in brief: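 In a rat carotid artery thrombosis model, 3D T1-weighted gradient-echo MRI with arterial inflow suppression was run at 1.5T. Scans were taken before and immediately after injection of 10 μmol/kg probe (40 μmol/kg metal) and repeated over 1 h; N=4 per probe. Thrombus-to-muscle and contralateral vessel-to-muscle CNR were followed over time. Thrombosis was confirmed by H&E histology. Error bars are SEM.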

[4] = Biodistribution in rats by ICP-MS; conditions: rat, in vivo
[5] = rat, in vivo
in vivo = conditions: rat
[6] = Mn blood pharmacokinetics and plasma speciation in rats; conditions: rat, HPLC-ICP-MS
[7] = Mn2+ thermodynamic stability constants by pH-potentiometry; type: physicochemical
Method in brief: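 The ligand was titrated by pH-potentiometry in the presence of 1 equiv MnCl2 at 25 °C and I = 0.15 M NaCl. KML = [ML]/([M][L]) and KHML = [HML]/([ML][H]). Effective formation constants were derived at pH 7.4. pMn is -log[free Mn] when [M] = [L] = 10 μM.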

[8] = type: physicochemical; conditions: 1 mM complex, 25 mM Zn2+, 50 mM pH 6.0 MES buffer, 37 °C, 1.4T
[9] = type: physicochemical; conditions: from Kcomp determined using CDTA challenge
Method in brief: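 The conditional stability constant at pH 7.4 came from direct competition of the Mn complex with CDTA, with species monitored by LC-MS. The effective constant was derived from the competition constant Kcomp. pMn was calculated as -log[free Mn] with [M] = [L] = 10 μM.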

[10] = Protein bound fraction by ultra-filtration; type: in vitro ADME, bovine; conditions: 150-300 μM solution
[11] = target: bovine serum albumin (BSA) (Bos taurus, UniProt P02769); assay: Protein bound fraction by ultra-filtration; type: in vitro ADME; conditions: 150-300 μM solution
[12] = Dynamic MRI clearance kinetics in mice; type: in vivo, balb/C mouse; conditions: 60 μmol/kg i.v., monoexponential fit of nSNR vs time
[13] = Mn tissue content by ICP-MS 24h after injection in mice; type: in vivo, mouse
Method in brief: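 Mice (N=4) received test compound i.v. at 60 μmol/kg. Tissue Mn was measured by ICP-MS at 24 h and compared with endogenous Mn in naive mice (N=4). Results were expressed as nmol/g and as %ID/g. Elevation above baseline was tested at P<0.05.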

[14] = rat, plateau by 35 minutes post injection

Sequence of bovine serum albumin (BSA) (P02769 25-607): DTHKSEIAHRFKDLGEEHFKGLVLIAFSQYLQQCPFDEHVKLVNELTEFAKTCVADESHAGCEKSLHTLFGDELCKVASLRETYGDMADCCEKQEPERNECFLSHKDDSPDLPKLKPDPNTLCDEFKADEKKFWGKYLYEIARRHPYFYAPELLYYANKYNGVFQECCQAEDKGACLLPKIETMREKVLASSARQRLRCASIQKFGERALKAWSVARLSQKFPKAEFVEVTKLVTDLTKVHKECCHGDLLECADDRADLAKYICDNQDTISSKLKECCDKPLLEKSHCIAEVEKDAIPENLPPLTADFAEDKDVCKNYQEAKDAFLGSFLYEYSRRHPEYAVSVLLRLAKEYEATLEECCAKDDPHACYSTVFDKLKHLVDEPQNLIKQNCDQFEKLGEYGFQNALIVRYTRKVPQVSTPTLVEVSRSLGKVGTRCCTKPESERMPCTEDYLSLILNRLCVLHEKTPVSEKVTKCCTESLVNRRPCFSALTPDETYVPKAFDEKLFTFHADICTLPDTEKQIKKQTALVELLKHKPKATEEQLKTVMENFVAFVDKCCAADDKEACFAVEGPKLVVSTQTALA

O=C([O-])CN1CCN(CC(=O)[O-])CCN(CC(=O)[O-])CCN(CC(=O)[O-])CC1.[Gd+3] [Gd-DOTA]
Relaxivity in plasma [1]: 3.6 mM⁻¹ s⁻¹

CC[C@H](C)[C@H](NC(=O)[C@H](Cc1ccc(O)cc1)NC(=O)[C@@H]1CSSC[C@H](NC(=O)[C@@H](CCC(=O)O)NC(=O)[C@H](Cc2ccc(O)cc2)NC(=O)[C@H](CNC(=O)c2ccc(CN(CC(=O)O)C3CCCCC3N(CC(=O)O)CC(=O)O)nc2)NC(=O)c2ccc(CN(CC(=O)O)C3CCCCC3N(CC(=O)O)CC(=O)O)nc2)C(=O)N2C[C@H](O)C[C@H]2C(=O)N[C@@H](Cc2ccc(O)c(Cl)c2)C(=O)NCC(=O)N[C@@H](CC(C)C)C(=O)N1)C(=O)N[C@@H](CCC(N)=O)C(=O)NCc1ccc(CNC(=O)[C@H](CNC(=O)c2ccc(CN(CC(=O)O)C3CCCCC3N(CC(=O)O)CC(=O)O)nc2)NC(=O)c2ccc(CN(CC(=O)O)C3CCCCC3N(CC(=O)O)CC(=O)O)nc2)cc1 (stereo partly shown) [Mn-FBP]
Hydration state (q) [2]: 1
Mn-17O hyperfine coupling constant AO/ħ [2]: 2.82±0.040 ×10^7 rad/s
Water exchange rate kex ([2]; 37 °C): 1.1e+08 s⁻¹
ΔH^≠ [2]: 9.49 kcal/mol
kex^310 [2]: 1.1±0.04 ×10^8 s^-1
Molecular relaxivity relative to per Mn values (T1 relaxivity): 4 fold
Relaxivity in human fibrinogen solution compared with buffer (T1 relaxivity; 1.4 T, 37 °C): unchanged
Relaxivity r1 in 4.5% w/v BSA solution (T1 relaxivity; 1.4 T, 37 °C, per Mn): 11.4 mM⁻¹ s⁻¹
Relaxivity r1 in bovine blood plasma (T1 relaxivity; 1.4 T, 37 °C, per Mn): 10.7 mM⁻¹ s⁻¹
Relaxivity r1 in human fibrin gel (T1 relaxivity; fibrinogen converted to fibrin gel, 1.4 T, 37 °C, per Mn): 13.5 mM⁻¹ s⁻¹
Increase in relaxivity in the presence of fibrin (T1 relaxivity; human fibrin gel vs buffer): 60%
Relaxivity r1 in pH 7.4 buffer (T1 relaxivity; 1.4 T, 37 °C, per Mn): 8.5 mM^-1s^-1
Per Mn relaxivity relative to [Mn(PyC3A)(H2O)]^- (T1 relaxivity; pH 7.4 buffer): 4 fold
Thrombus enhancement compared with EP-2104R ([3]; rat model of arterial thrombosis): equivalent thrombus enhancement
Increase of thrombus-to-muscle CNR post injection ([3]; rat, 10 μmol/kg probe): more than 5 fold
Peak CNR vs. muscle, contralateral vessel [3, 14]: 5.6±1.5
Peak CNR vs. muscle, thrombus [3, 14]: 32.9±4.0
Eliminated after 24 hr [4]: > 99%
Mn in muscle at 24h [4]: 0.02±0.02% of the injected dose per gram tissue
Total Mn blood clearance t1/2 [5]: 22.6 ± 6.8 min
half-life (in vivo): 23.5 ± 13.4 min
Mn dechelation in blood plasma (Mn speciation) [6]: no evidence of Mn dechelation

O=C(O)CN(CC(=O)O)C1CCCCC1N(CC(=O)O)Cc1ccccn1 (stereo not drawn) [PyC3A, N-picolyl-N,N′,N′-trans-1,2-cyclohexylenediaminetriacetate]
pH by which complexation is complete ([7]; 1 mM each Mn2+ and PyC3A, 0.15M NaCl, 25 °C): 4.5

O=C([O-])CN(CCN(CC(=O)[O-])CC(=O)[O-])CCN(CC(=O)[O-])CC(=O)[O-].[Gd+3] [[Gd(DTPA)(H2O)]^2-]
Pseudo-first order rate constant of transmetallation [8]: 1.41±0.31 × 10^-2 s^-1
Relaxivity in plasma [1]: 4.1 mM⁻¹ s⁻¹

O.O=C([O-])CN(CC(=O)[O-])C1CCCCC1N(CC(=O)[O-])CC(=O)[O-].[Mn+2] (stereo not shown) [[Mn(CDTA)(H2O)]^2-]
Pseudo-first order rate constant of transmetallation [8]: 1.10±0.01 × 10^-3 s^-1

O.O=C([O-])CN(CC(=O)[O-])C1CCCCC1N(CC(=O)[O-])Cc1ccccn1.[Mn+2] (stereo not shown) [[Mn(PyC3A)(H2O)]^-]
logKML ([7]; Mn(II) complex, pH-potentiometry, 25 °C, I = 0.15 M NaCl): 14.14
logKpH 7.4 (effective formation constant at pH 7.4) ([7]; from potentiometric titration, 25 °C, 0.15 M NaCl): 11.34
Stability relative to [Mn(DPDP)]^3- at pH 7.4 ([7]; pH 7.4): > 10^5 times
logKpH 7.4 (effective formation constant at pH 7.4) [9]: 11.40
Pseudo-first order rate constant of transmetallation [8]: 6.76±0.03 × 10^-4 s^-1
Hydration state (q) [2]: 1
Mn-17O hyperfine coupling constant AO/ħ [2]: 2.87±0.080 ×10^7 rad/s
ΔH^≠ [2]: 8.89 kcal/mol
kex^310 [2]: 1.0±0.02 ×10^8 s^-1
Relaxivity r1 in 4.5% w/v BSA solution (T1 relaxivity; 1.4 T, 37 °C, per Mn): 3.4 mM⁻¹ s⁻¹
Relaxivity r1 in bovine blood plasma (T1 relaxivity; 1.4 T, 37 °C, per Mn): 3.8 mM⁻¹ s⁻¹
Relaxivity r1 in pH 7.4 buffer (T1 relaxivity; 1.4 T, 37 °C, per Mn): 2.1 mM^-1s^-1
Fraction protein bound in plasma [10]: 1-5%
Fraction protein bound in 4.5% w/v BSA solution [11]: 1-5%
Blood clearance t1/2 [12]: 7.8 ± 3.0 min
Elimination by 24h [13]: > 99%
Injected dose remaining in the body at 24 hours [13]: less than 1%
Mn levels in all other tissues at 24h vs naïve mice ([13]; 60 μmol/kg i.v., ICP-MS): not elevated above endogenous basal levels
Mn remaining in liver and kidneys at 24h ([13]; 60 μmol/kg i.v., ICP-MS): < 0.05 %ID/g
